Measured values collected from several papers.

Compound	cell line	test	conditions	quantity	result
COc1cc2c3c(n(CCCNCCO)c(=O)c2cc1OC)-c1cc2c(cc1C3=O)OCO2	HOP-62	cell growth or viability		GI50	0.02 µM
CN1CCCN=C1/C=C/c1cccs1	human PBMC	cell migration	10 µM	inhibition	76%
Cc1cc(C)c(N2CCN(c3c(C)cc(C)cc3C)C2=[Se])c(C)c1	HCT-15	cell growth or viability, MTT	72 h	IC50	10.2 µM
O=C(Oc1ccc(-n2cccc2)cc1)[c-]1cccc1.[Fe+2].c1cc[cH-]c1	MCF-10A	cell growth or viability, MTT	72 h	IC50	1.8 µM
N[C@@H](Cc1ccc(N(CCCl)CCCl)cc1)C(=O)O	MCF-10A	cell growth or viability, CCK-8	48 h	IC50	> 50 µM
O=C(c1cc(Cl)c(Cl)[nH]1)c1c(O)cccc1O	MDCK	cell growth or viability, MTT	72 h	IC50	1.3 mg/L
O=C(O)CCCc1ccc(N(CCCl)CCCl)cc1	MCF-10A	cell growth or viability, CCK-8	48 h	IC50	> 50 µM
CCCCCCc1ccc(O)cc1O	human PBMC	cell migration	10 µM	inhibition	57%
O=C(Oc1ccc(Br)cc1)[c-]1cccc1.[Fe+2].c1cc[cH-]c1	MCF-10A	cell growth or viability, MTT	72 h	IC50	353 µM
[Se]=c1n(C2CCCCC2)ccn1C1CCCCC1	HCT-15	cell growth or viability, MTT	72 h	IC50	14.2 µM
O=C(O)c1ccccc1NCc1ccco1	human PBMC	cell migration	10 µM	inhibition	82%
Cn1cncc1[C@@](N)(c1ccc(Cl)cc1)c1ccc2c(c1)c(-c1cccc(Cl)c1)cc(=O)n2C	CAL-27	cell growth or viability	72 h	IC50	9.78 µM
NS(=O)(=O)c1cc(C(=O)O)c(NCc2ccco2)cc1Cl	human PBMC	cell migration, inhibitor		IC50	~1 µM
O=C(O)C(Cl)Cl	HCT-15	cell growth or viability, MTT	72 h	IC50	> 50 µM
O=C(O)c1cc(S(=O)(=O)NCc2ccco2)c(Cl)cc1N1CCCCC1	human PBMC	cell migration	10 µM	inhibition	42%
CCCCCCCCCCCCCCCC[N+](C)(C)C	MDCK	cell growth or viability, MTT		IC50	9 µM
